Measured values: ChEMBL document CHEMBL1129260, “Evaluation of the stability and animal biodistribution of gadolinium (III) benzylamine-derivatized diethylenetriaminepentaacetic acid” (J Med Chem, 1996)

Key:
Rattus norvegicus [1] = species on record: Rattus norvegicus; assay: Biodistribution of Gd-LDTA (conjugated with galactose BSA) protein using [111In]- in mature female Sprague-Dawley rat bone after injecting for 96 hour.; format: ADME, organism-based, Bone element; settings: in vivo
Rattus norvegicus [2] = species on record: Rattus norvegicus; assay: Biodistribution of In-LDTA (conjugated with BSA) protein using [111In]- in mature female Sprague-Dawley rat kidney after injecting for 1 hour.; format: ADME, organism-based; settings: in vivo
Outline: (§1)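 SCN-LDTPA was coupled (pH 9 bicine, 24 h, RT) to BSA, mannosylated BSA or galactosylated BSA and FPLC-purified. The conjugate (400 μg) was labeled with 340 μCi 111In acetate at pH 5.5 for 45 min and gel-filtered. Mature female Sprague-Dawley rats received 19 μg of conjugate; four rats per time point. Blood, liver, bone, kidney and colon were taken and reported as %ID/organ.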

[3] = Gadolinium(III) stability constants (log K value) for the compound polyamino carboxylate derivative; format: physicochemical; settings: 0.1 M KCl
Outline: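 Potentiometric titration under argon at 25.00(5) °C in 0.100 M KCl, meter calibrated to read -log [H+] with dilute standard HCl. LDTPA with an equimolar amount of GdCl3 titrated with CO2-free 0.0999 M KOH, added in 0.100 mL aliquots, up to pH 11. Ligand protonation constants came from a parallel titration without metal. Constants were computed from the titration data.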

Rattus norvegicus [4] = species on record: Rattus norvegicus; assay: Biodistribution of Gd-DTA (conjugated with BSA)protein using [111In]- in mature female Sprague-Dawley rat blood after injecting for 1 hour.; format: ADME, organism-based; settings: in vivo
Outline: (§2)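 Conjugate of SCN-LDTPA with BSA, mannosylated BSA or galactosylated BSA (10 equiv chelate, pH 9 bicine, RT 24 h; FPLC-purified) was labelled with 340 μCi 111In acetate at pH 5.5 for 45 min. It was then gel-filtered (Biospin-6) and checked for purity by FPLC. Mature female Sprague-Dawley rats received 19 μg of conjugate. Four rats per time point (1, 4, 24, 48 h) were killed; blood, liver, bone, kidney and colon were taken and %ID/organ was calculated.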

Rattus norvegicus [5] = species on record: Rattus norvegicus; assay: Biodistribution of Gd-LDTA (conjugated with galactose BSA) protein using [111In]- in mature female Sprague-Dawley rat liver after injecting for 4 hour.; format: ADME, organism-based; settings: in vivo; outline: as §2
Rattus norvegicus [6] = species on record: Rattus norvegicus; assay: Biodistribution of Gd-DTA (conjugated with BSA)protein using [111In]- in mature female Sprague-Dawley rat liver after injecting for 48 hour.; format: ADME, organism-based; settings: in vivo; outline: as §2
Rattus norvegicus [7] = species on record: Rattus norvegicus; assay: Biodistribution of In-LDTA (conjugated with galactose BSA)protein using [111In]- in mature female Sprague-Dawley rat kidney after injecting for 24 hour.; format: ADME, organism-based; settings: in vivo; outline: as §1
Rattus norvegicus [8] = species on record: Rattus norvegicus; assay: Biodistribution of In-LDTA (conjugated with galactose BSA)protein using [111In]- in mature female Sprague-Dawley rat blood after injecting for 4 hour.; format: ADME, organism-based; settings: in vivo; outline: as §1
Rattus norvegicus [9] = species on record: Rattus norvegicus; assay: Biodistribution of In-LDTA (conjugated with BSA) protein using [111In]- in mature female Sprague-Dawley rat blood after injecting for 24 hour.; format: ADME, organism-based; settings: in vivo; outline: as §1
Rattus norvegicus [10] = species on record: Rattus norvegicus; assay: Biodistribution of In-LDTA (conjugated with BSA) protein using [111In]- in mature female Sprague-Dawley rat colon after injecting for 24 hour.; format: ADME, organism-based; settings: in vivo; outline: as §1
Rattus norvegicus [11] = species on record: Rattus norvegicus; assay: Biodistribution of In-LDTA (conjugated with galactose BSA)protein using [111In]- in mature female Sprague-Dawley rat blood after injecting for 48 hour.; format: ADME, organism-based; settings: in vivo; outline: as §1
Rattus norvegicus [12] = species on record: Rattus norvegicus; assay: Biodistribution of In-LDTA (conjugated with mannoseBSA) protein using [111In]- in mature female Sprague-Dawley rat colon after injecting for 4 hour.; format: ADME, organism-based; settings: in vivo; outline: as §1
Rattus norvegicus [13] = species on record: Rattus norvegicus; assay: Biodistribution of Gd-LDTA (conjugated with mannose BSA) protein using [111In]- in mature female Sprague-Dawley rat liver after injecting for 1 hour.; format: ADME, organism-based; settings: in vivo
Rattus norvegicus [14] = species on record: Rattus norvegicus; assay: Biodistribution of Gd-LDTA (conjugated with mannose BSA) protein using [111In]- in mature female Sprague-Dawley rat kidney after injecting for 48 hour.; format: ADME, organism-based; settings: in vivo
Rattus norvegicus [15] = species on record: Rattus norvegicus; assay: Biodistribution of In-LDTA (conjugated with mannoseBSA) protein using [111In]- in mature female Sprague-Dawley rat bone after injecting for 48 hour.; format: ADME, organism-based, Bone element; settings: in vivo; outline: as §1
Rattus norvegicus [16] = species on record: Rattus norvegicus; assay: Biodistribution of Gd-LDTA (conjugated with galactose BSA) protein using [111In]- in mature female Sprague-Dawley rat bone after injecting for 24 hour.; format: ADME, organism-based, Bone element; settings: in vivo; outline: as §2
Rattus norvegicus [17] = species on record: Rattus norvegicus; assay: Biodistribution of Gd-LDTA (conjugated with galactose BSA) protein using [111In]- in mature female Sprague-Dawley rat bone marrow after injecting for 1 hour.; format: ADME, organism-based; settings: in vivo
Rattus norvegicus [18] = species on record: Rattus norvegicus; assay: Biodistribution of Gd-DTA (conjugated with BSA)protein using [153Gd]- in mature female Sprague-Dawley rat bone marrow after injecting for 4 hour.; settings: in vivo
Rattus norvegicus [19] = species on record: Rattus norvegicus; assay: Biodistribution of In-LDTA (conjugated with BSA) protein using [111In]- in mature female Sprague-Dawley rat colon after injecting for 1 hour.; format: ADME, organism-based; settings: in vivo; outline: as §1
Rattus norvegicus [20] = species on record: Rattus norvegicus; assay: Biodistribution of Gd-DTA (conjugated with BSA)protein using [111In]- in mature female Sprague-Dawley rat colon after injecting for 24 hour.; format: ADME, organism-based; settings: in vivo; outline: as §2
Rattus norvegicus [21] = species on record: Rattus norvegicus; assay: Biodistribution of In-LDTA (conjugated with mannoseBSA)protein using [111In]- in mature female Sprague-Dawley rat blood after injecting for 4 hour.; format: ADME, organism-based; settings: in vivo; outline: as §1
Rattus norvegicus [22] = species on record: Rattus norvegicus; assay: Biodistribution of Gd-DTA (conjugated with BSA)protein using [111In]- in mature female Sprague-Dawley rat bone after injecting for 1 hour.; format: ADME, organism-based, Bone element; settings: in vivo; outline: as §2
Rattus norvegicus [23] = species on record: Rattus norvegicus; assay: Biodistribution of In-LDTA (conjugated with BSA) protein using [111In]- in mature female Sprague-Dawley rat liver after injecting for 4 hour.; format: ADME, organism-based; settings: in vivo; outline: as §1
Rattus norvegicus [24] = species on record: Rattus norvegicus; assay: Biodistribution of In-LDTA (conjugated with galactose BSA)protein using [111In]- in mature female Sprague-Dawley rat kidney after injecting for 48 hour.; format: ADME, organism-based; settings: in vivo; outline: as §1
Rattus norvegicus [25] = species on record: Rattus norvegicus; assay: Biodistribution of Gd-LDTA (conjugated with galactose BSA) protein using [111In]- in mature female Sprague-Dawley rat bone marrow after injecting for 24 hour.; format: ADME, organism-based; settings: in vivo
Rattus norvegicus [26] = species on record: Rattus norvegicus; assay: Biodistribution of In-LDTA (conjugated with BSA)protein using [111In]- in mature female Sprague-Dawley rat colon after injecting for 24 hour.; format: ADME, organism-based; settings: in vivo; outline: as §1
Rattus norvegicus [27] = species on record: Rattus norvegicus; assay: Biodistribution of In-LDTA (conjugated with galactose BSA)protein using [111In]- in mature female Sprague-Dawley rat bone after injecting for 24 hour.; format: ADME, organism-based, Bone element; settings: in vivo; outline: as §1
Rattus norvegicus [28] = species on record: Rattus norvegicus; assay: Biodistribution of In-LDTA (conjugated with BSA) protein using [111In]- in mature female Sprague-Dawley rat bone after injecting for 48 hour.; format: ADME, organism-based, Bone element; settings: in vivo; outline: as §1
Rattus norvegicus [29] = species on record: Rattus norvegicus; assay: Biodistribution of In-LDTA (conjugated with mannoseBSA) protein using [111In]- in mature female Sprague-Dawley rat bone after injecting for 4 hour.; format: ADME, organism-based, Bone element; settings: in vivo; outline: as §1
Rattus norvegicus [30] = species on record: Rattus norvegicus; assay: Biodistribution of In-LDTA protein using [111In]- in mature female Sprague-Dawley rat blood after injecting for 1 hour.; format: ADME, organism-based; settings: in vivo; outline: as §1

ID/organ (Rattus norvegicus [1]): 9.55%
ID/organ (Rattus norvegicus [2]): 3.15%
Log K [3]: 22
ID/organ (Rattus norvegicus [4]): 83.4%
ID/organ (Rattus norvegicus [5]): 86.1%
ID/organ (Rattus norvegicus [6]): 17.4%
ID/organ (Rattus norvegicus [7]): 0.112%
ID/organ (Rattus norvegicus [8]): 0.0462%
ID/organ (Rattus norvegicus [9]): 10.8%
ID/organ (Rattus norvegicus [10]): 2.87%
ID/organ (Rattus norvegicus [11]): 0.0267%
ID/organ (Rattus norvegicus [12]): 0.156%
ID/organ (Rattus norvegicus [13]): 70.2%
ID/organ (Rattus norvegicus [14]): 0.379%
ID/organ (Rattus norvegicus [15]): 9.84%
ID/organ (Rattus norvegicus [16]): 7.01%
ID/organ (Rattus norvegicus [17]): 0.031%
ID/organ (Rattus norvegicus [18]): 1.75%
ID/organ (Rattus norvegicus [19]): 0.86%
ID/organ (Rattus norvegicus [20]): 2.83%
ID/organ (Rattus norvegicus [21]): 0.149%
ID/organ (Rattus norvegicus [22]): 18.1%
ID/organ (Rattus norvegicus [23]): 17%
ID/organ (Rattus norvegicus [24]): 0.14%
ID/organ (Rattus norvegicus [25]): 0.04%
ID/organ (Rattus norvegicus [26]): 9.4%
ID/organ (Rattus norvegicus [27]): 0.379%
ID/organ (Rattus norvegicus [28]): 25.9%
ID/organ (Rattus norvegicus [29]): 10.1%
ID/organ (Rattus norvegicus [30]): 61.3%
Structure (SMILES): Nc1ccc(CC(C(=O)O)N(CCN(CC(=O)O)CC(=O)O)CCN(CC(=O)O)CC(=O)O)cc1 (stereo not given)
